From paper PMC12663558 (Scientific Reports, 2025)

Tests used:
[1] = target: DNA; details: traditional intercalators, typical range; cited from earlier work
[2] = system: CT-DNA (calf thymus DNA); assay: UV-Vis titration with CT-DNA; type: binding; details: 298 K; for apparent binding constant Kapp with CT-DNA: UV-Vis titration, Tris-HCl pH 7.2; for standard Gibbs free energy change ΔG° of CT-DNA binding: ΔG° = -RTlnKapp
In short: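 CT-DNA stock was 1.5 mg/mL in Tris-HCl pH 7.2, made at 4 °C, with A260/A280 of 1.8–1.9; it was quantified by ε260 = 6600 M−1cm−1. 50 µL of stock was added to 1.45 mL buffer. Test compound (10−4 M stock in water) was added stepwise up to 9.09–13.29 µM, with 2 min at 298 K per step and absorbance read at 260 nm. Kapp = intercept/slope of the 1/(A−A0) versus 1/[Ligand] plot. ΔG° = −RTlnKapp at 298 K.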

[3] = Lipophilicity; type: physicochemical; details: 2-octanol/water
In short: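 Shake-flask partition used 2-octanol and doubly distilled water 1:1 v/v (10 mL total) with 0.001 g test compound. The mixture was shaken overnight, left to equilibrate 1 h, and the phases separated. Compound in each phase was quantified by UV-Vis. log P was taken from the octanol/water concentration ratio.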

[4] = target: bovine serum albumin (BSA) (Bos taurus, UniProt P02769); assay: UV-Vis titration with BSA; type: binding; details: for standard Gibbs free energy change ΔG° of BSA binding: 298 K, ΔG° = -RTlnKapp
bovine serum albumin (BSA), sequence (P02769 25-607): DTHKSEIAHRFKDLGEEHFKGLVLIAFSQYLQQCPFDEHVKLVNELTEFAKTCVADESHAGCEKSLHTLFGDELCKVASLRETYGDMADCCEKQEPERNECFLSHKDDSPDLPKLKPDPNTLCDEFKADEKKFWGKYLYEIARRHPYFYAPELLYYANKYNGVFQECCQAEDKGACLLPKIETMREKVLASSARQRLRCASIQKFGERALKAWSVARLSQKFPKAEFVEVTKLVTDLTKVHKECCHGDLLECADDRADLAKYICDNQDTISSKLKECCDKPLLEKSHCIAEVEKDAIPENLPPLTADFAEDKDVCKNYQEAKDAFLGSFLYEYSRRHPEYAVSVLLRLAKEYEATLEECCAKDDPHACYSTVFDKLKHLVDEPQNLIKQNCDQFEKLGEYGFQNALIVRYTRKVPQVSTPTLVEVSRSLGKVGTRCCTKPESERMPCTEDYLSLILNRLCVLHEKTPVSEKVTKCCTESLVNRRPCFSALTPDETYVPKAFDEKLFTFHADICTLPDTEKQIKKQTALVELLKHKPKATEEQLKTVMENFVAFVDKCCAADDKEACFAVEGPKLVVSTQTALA
In short: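 BSA stock was 3 mg/mL in Tris-HCl pH 7.2, made at 4 °C and quantified by ε280 = 44,300 M−1cm−1; 500 µL of stock was diluted with 1.00 mL buffer. Test compound (10−4 M stock in water) was added stepwise up to 6.83–10.18 µM, with 2 min equilibration at 298 K per step and readings at 280 nm. Kapp = intercept/slope of 1/(A−A0) versus 1/[Ligand]. ΔG° = −RTlnKapp (R 1.987 cal mol−1 K−1, T 298 K).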

[5] = DPPH free radical scavenging assay; type: biochemical; details: standard control, compared with 3a-c
In short: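 DPPH stock was 0.1 mM in ethanol. Test compound solutions at 10, 25, 50, 100, 250, 500 and 1000 µg/mL (concentrations before mixing) were each mixed 1:1 v/v with the DPPH solution. Mixtures were vortexed 10 s and kept in the dark at room temperature for 30 min, then absorbance was read at 517 nm. Ascorbic acid was the reference antioxidant. Scavenging was calculated from absorbance by equation.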

Compound	binding constant Kb with DNA [1]	apparent binding constant Kapp with CT-DNA [2]	standard Gibbs free energy change ΔG° of CT-DNA binding [2] [kcal/mol]	logP [3]	Kd [4] [µM]	standard Gibbs free energy change ΔG° of BSA binding [4] [kcal/mol]	DPPH free radical scavenging activity (in words) [5]
[Ru(phen)DPPZ]	10^6 to 10^7 M^− 1	–	–	–	–	–	–
CC[n+]1c(-c2ccccc2)c2cc(N)ccc2c2ccc(N)cc21 [ethidium bromide]	10^6 to 10^7 M^− 1	–	–	–	–	–	–
O=C1Nc2ccccc2/C1=N/N=C/c1cccc([N+](=O)[O-])c1 [3a, (Z)−3-(((E)−3-nitrobenzylidene)hydrazineylidene)indolin-2-one]	–	1.01 × 10^4 M^− 1	-5.46	1.29	151	-5.21	–
COc1ccccc1/C=N/N=C1\C(=O)Nc2ccccc21 [3b, (Z)−3-(((E)−2-methoxybenzylidene)hydrazineylidene)indolin-2-one]	–	1.17 × 10^4 M^− 1	-5.55	2.3	136	-5.27	–
O=C1O[C@H]([C@@H](O)CO)C(O)=C1O [ascorbic acid, Ascorbic acid]	–	–	–	–	–	–	highest scavenging activity
